Reference: PubChem BioAssay
Inconclusive results are not listed.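 How the source made its calls, unless noted: active means growth inhibition above 25% in both replicates, a cutoff set 3 SD above the mean; inconclusive means above 25% in only one replicate; inactive means the rest.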

Key:
[1] = S. cerevisiae growth inhibition in permissive medium (OD615), pilot counter-assay for S. cerevisiae lifespan shortening project, permissive growth control (AID 705); details: OD615, 24 h, at 10 µM, active compounds read high
In short: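 Material: engineered DeaD yeast; Compound: one dose 10 µM, DMSO 0.25% final; Detection: absorbance (optical density) at 615 nm; Buffer or medium: permissive raffinose/galactose medium; Timing: 24 h exposure, 30 °C.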

[2] = S. cerevisiae growth inhibition in restrictive medium, OD615, pilot screen, restrictive growth control, yeast lifespan reduction project (AID 706;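 active means growth inhibition above a set limit, 3 SD over mean compound inhibition, in both replicates, cut at about 43% in these data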;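 further: modified DeaD lifespan yeast strain shifted to restrictive glucose medium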); details: OD615, 48 h, at 10 µM, active compounds read high
In short: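 Buffer or medium: restrictive glucose medium (CSMM-D); test system: modified S. cerevisiae; doses: single dose of 10 µM compound final, 0.25% DMSO; schedule: 48 h compound exposure at 30 °C; detection: absorbance (optical density) measured at 615 nm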

[3] = doxorubicin toxicity protection in MRP-1 cells – H69AR cells, CellTiter-Glo, duplicate, MRP-1 activator project, pilot screen (AID 807;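 active means viability increase at or above a cutoff of the median across tested compounds plus 3 SD, cut at about 8.5% in these data, passing the limit was not always enough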;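 further: compound pretreatment 18-22 h then 72 h combined with doxorubicin; 0% = doxorubicin alone and 100% = vehicle without doxorubicin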); details: H69AR viability with doxorubicin, CellTiter-Glo luminescence; at 10 µM; active compounds read high
[4] = viability of HCT116 without oncogenic beta-catenin – human colon tumor cells, pilot screen (AID 823;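 active means cell viability at or below a set limit in both duplicate runs, the limit being the all-compound median minus 4 SD, cut at about 23% in these data, passing the limit was not always enough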;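 further: 0% = wells killed by 20 µM Hyamine and 100% = untreated DMSO cell wells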); details: HCT116 beta-catenin knockout viability, CellTiter-Glo, 60 h; at 10 µM; active compounds read low
[5] = RAM pathway blockade in budding yeast – dse1pr::URA3 reporter, 5-FOA selection, pilot screen (AID 869;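 active means inhibition over a set limit, the all-compound mean plus 3 SD, in both replicate runs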;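 further: 0% = DMSO wells with no growth and 100% = 10 µM 1-NA-PP1 with full growth; RAM network block rescues cells from 5-FOA so hits raise OD615 growth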); details: S. cerevisiae dse1pr::URA3 5-FOA growth, OD615, 2 d; at 10 µM; active compounds read high; strain carries analog-sensitive mutant Cbk1 kinase
[6] = RAM signaling pathway blockade in yeast – S. cerevisiae, Pdr1DBD-CYC8 efflux-inhibited sensitized strain, primary screen (AID 1298;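 active means RAM network inhibition above 8.4% in each of two replicates, 3 SD over the compound average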;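 further: 0% = DMSO untreated cells without growth and 100% = 10 µM 1-NA-PP1 full growth; higher means more yeast growth rescued from 5-FOA killing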); details: S. cerevisiae cbk1-as DSE1-URA3 strain, 5-FOA growth OD615, 2 d; at 50 µM; active compounds read high

CCCCNC(=O)C1C2C=CC3(CN(Cc4ccc(C)cc4)C(=O)C13)O2 (stereo unspecified)
inactive: growth inhibition [1] 2.61% | growth inhibition [2] -16.4% | viability increase [3] -2.02% | viability [4] 95.1% | inhibition [5] 0.08% | RAM network inhibition [6] 0.67%

CCCn1cc(S(=O)(=O)CC(=O)Nc2ccc(OCC)cc2)c2ccccc21
inactive: growth inhibition [1] 1.42% | growth inhibition [2] 3.91% | viability increase [3] -4.37% | viability [4] 84.7% | inhibition [5] 1.41% | RAM network inhibition [6] 6.49%

Cc1cccc(N(CC(=O)Nc2c(C)n(C)n(-c3ccccc3)c2=O)S(C)(=O)=O)c1C
inactive: growth inhibition [1] -16.3% | growth inhibition [2] -3.62% | viability increase [3] -1.08% | viability [4] 95.3% | inhibition [5] 1.41% | RAM network inhibition [6] 5.77%

Cc1cc(NC(=O)Cn2c(=O)n(Cc3ccccc3)c(=O)c3ccccc32)no1
inactive: growth inhibition [1] -5.91% | growth inhibition [2] -24.7% | viability increase [3] -5.98% | viability [4] 51.5% | inhibition [5] 1.32% | RAM network inhibition [6] 6.47%

CCC(=O)c1cn(CC(=O)NCC2CCCO2)c2ccccc12 (stereo unspecified)
inactive: growth inhibition [1] 0.725% | growth inhibition [2] 12.5% | viability increase [3] -3.8% | viability [4] 96.7% | inhibition [5] 2.02% | RAM network inhibition [6] 1.98%

Cc1cc(Nc2nc3c(c(=O)n(C)c(=O)n3C)n2C)n(-c2ccc(Cl)cc2)n1
inactive: growth inhibition [1] 9.41% | growth inhibition [2] 3.67% | viability increase [3] -3.74% | viability [4] 92.7% | inhibition [5] 3.25% | RAM network inhibition [6] 3.85%

CN1CCc2c(sc3nc(SCC(=O)N4CCOCC4)nc(N)c23)C1
inactive: growth inhibition [1] -4.38% | growth inhibition [2] 0.52% | viability increase [3] -4.4% | viability [4] 95.1% | inhibition [5] 0.215% | RAM network inhibition [6] 5.05%

COc1ccccc1-c1nc(NC(C)=O)n[nH]1
inactive: growth inhibition [1] -12.1% | growth inhibition [2] -8.54% | viability increase [3] -4.21% | viability [4] 92.1% | inhibition [5] 3.42% | RAM network inhibition [6] 5.35%

COc1ccccc1N1CCN(C2=CC(=O)CCC2)CC1
inactive: growth inhibition [1] -17.3% | growth inhibition [2] -12.2% | viability increase [3] -1.22% | viability [4] 100% | inhibition [5] 0.81% | RAM network inhibition [6] 2.91%

O=c1[nH]c2ccc(S(=O)(=O)NCc3ccccn3)cc2s1
inactive: growth inhibition [1] -13.7% | growth inhibition [2] 2.04% | viability increase [3] -1.44% | viability [4] 95.8% | inhibition [5] 1.35% | RAM network inhibition [6] 6.28%

CC(=O)NCC(=O)N(c1c(C)n(C)n(-c2ccccc2)c1=O)C1(C(=O)NC2CCCC2)CCCCC1
inactive: growth inhibition [1] 10% | growth inhibition [2] -0.075% | viability increase [3] -0.84% | viability [4] 97.2% | inhibition [5] 1.13% | RAM network inhibition [6] -0.72%

O=C(Nc1ccc(Cl)cc1)c1ccncc1
inactive: growth inhibition [1] -11.5% | growth inhibition [2] -3.32% | viability increase [3] 0.18% | viability [4] 106% | inhibition [5] 1.14% | RAM network inhibition [6] 6.15%

CSc1nc(SCC(=O)NCc2ccco2)c2c3c(sc2n1)COC(C)(C)C3
inactive: growth inhibition [1] -11.7% | growth inhibition [2] -6.08% | viability increase [3] -8.04% | viability [4] 33.9% | inhibition [5] 2.8% | RAM network inhibition [6] 7.62%

CCOC(=O)CNC(=O)c1cn(C)c(=O)c2cc(OC)c(OC)cc12
inactive: growth inhibition [1] -29.2% | growth inhibition [2] -3.25% | viability increase [3] -2.81% | viability [4] 86.5% | inhibition [5] 0.24% | RAM network inhibition [6] 2.87%

O=C(c1ccco1)N1CCN(C(=O)C2Cc3ccccc3CN2S(=O)(=O)c2ccc(F)cc2)CC1 (stereo unspecified)
inactive: growth inhibition [1] -12.6% | growth inhibition [2] -9.61% | viability increase [3] -4.67% | viability [4] 97.2% | inhibition [5] 3.29% | RAM network inhibition [6] 7.28%

CCOC(=O)C1=C(N)OC2=C(C(=O)CCC2)C1c1cccnc1 (stereo unspecified)
inactive: growth inhibition [1] -6.66% | growth inhibition [2] 4.47% | viability increase [3] -2.49% | viability [4] 104% | inhibition [5] 1.22% | RAM network inhibition [6] 2.44%

CCC(=O)c1cc(F)c(N2CCN(S(=O)(=O)c3ccccc3)CC2)cc1C
inactive: growth inhibition [1] -21.4% | growth inhibition [2] 0.885% | viability increase [3] 0.77% | viability [4] 59.2% | inhibition [5] 0.65% | RAM network inhibition [6] 1.67%

O=C(c1ccccn1)N1CCN(c2ccc(C(F)(F)F)cn2)CC1
inactive: growth inhibition [1] -20.7% | growth inhibition [2] -2.59% | viability increase [3] 0.37% | viability [4] 96.5% | inhibition [5] 1.64% | RAM network inhibition [6] 3.84%

Cc1ccc(N=C2SCCCN2C(=O)c2ccco2)cc1Cl
inactive: growth inhibition [1] -10.1% | growth inhibition [2] 4.65% | viability increase [3] -5.58% | viability [4] 87.6% | inhibition [5] 0.575% | RAM network inhibition [6] 0.78%

CSc1nc2ccc(NC(=O)C3CC(=O)N(Cc4ccco4)C3)cc2s1 (stereo unspecified)
inactive: growth inhibition [1] 4.86% | growth inhibition [2] -2.38% | viability increase [3] -5.77% | viability [4] 97.4% | inhibition [5] 1.02% | RAM network inhibition [6] 0.88%

CNC(=O)C1C2C=CC3(O2)C1C(=O)N(CCOC)C3C(=O)NCc1ccc(OC)cc1 (stereo unspecified)
inactive: growth inhibition [1] -11% | growth inhibition [2] 0.24% | viability increase [3] -1.22% | viability [4] 96% | inhibition [5] 1.67% | RAM network inhibition [6] 2.29%
